Measured values reported in PMC5982514 (Biochemistry, 2018).
Each block holds one sequence with its values, some of them ahead of it.

Assays:
Format in all cases: biochemical
[1] = biological target: Abl (Homo sapiens, UniProt P00519); test: Michaelis-Menten kinetic analysis, Abl; settings: for catalytic parameters compared with consensus peptides: consensus peptides of ref [15]
[2] = biological target: T1, FLT3 (GST-FLT3^564–993) (Homo sapiens, UniProt P36888); test: Michaelis-Menten kinetic analysis, FLT3; settings: kcat/Km of peptide 2 over peptide 5, mean±sem, two experiments
T1 sequence (P36888 564-993): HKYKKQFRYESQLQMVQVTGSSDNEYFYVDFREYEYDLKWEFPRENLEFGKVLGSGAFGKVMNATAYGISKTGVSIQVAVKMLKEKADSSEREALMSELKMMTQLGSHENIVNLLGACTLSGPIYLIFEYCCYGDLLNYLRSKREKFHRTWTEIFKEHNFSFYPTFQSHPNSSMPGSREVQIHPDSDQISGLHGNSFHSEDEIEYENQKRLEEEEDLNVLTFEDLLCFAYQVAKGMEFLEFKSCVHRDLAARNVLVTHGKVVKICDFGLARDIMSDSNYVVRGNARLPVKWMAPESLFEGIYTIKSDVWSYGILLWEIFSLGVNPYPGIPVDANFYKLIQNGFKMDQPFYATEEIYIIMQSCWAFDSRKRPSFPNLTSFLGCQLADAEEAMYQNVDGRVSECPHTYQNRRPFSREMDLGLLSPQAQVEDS
Outline: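 GST-FLT3 (residues 564–993) was expressed in HEK293T, glutathione-purified and used at 1.5 ng/μL. Peptides at 1–150 μM were reacted with 50 μM [γ-33P]ATP (0.025 μCi/μL) in 50 mM HEPES pH 7.5, 10 mM MgCl2, 1 mM DTT at 30 °C. Timepoints at 10, 20 and 30 min were spotted on P81 paper and phosphorimaged. Initial rates were fitted to Michaelis–Menten, or kcat/Km was derived from the slope up to 75 μM. Two experiments.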

[3] = biological target: ALK (His6-ALK^1090–1416) (Homo sapiens, UniProt Q9UM73); test: Michaelis-Menten kinetic analysis, ALK; settings: kcat/Km of peptide 2 over peptide 5, mean±sem, three experiments
Outline: (§1)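 His6-tagged intracellular kinase domains were expressed and purified from Sf9 cells and used at 2.7 ng/μL final. Peptides were varied over 1–150 μM with 50 μM [γ-33P]ATP (0.025 μCi/μL) in pH 7.5 HEPES buffer containing 10 mM MgCl2 at 30 °C. Aliquots taken at 10, 20 and 30 min were captured on P81 paper, washed in 75 mM H3PO4 and phosphorimaged. Rates were fitted to Michaelis–Menten, or kcat/Km was taken from the linear slope (≤75 μM). Three experiments.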

[4] = test system: BTK, SYK, ABL, SRC, ALK, EGFR and FLT3; test: Kinetic analysis across seven PTKs; settings: for substrate activity for all kinases tested: panel screen and seven PTKs
Outline: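 Kinetics on seven kinases. Final enzyme: 0.3 ng/μL ABL/BTK/SRC/SYK, 1.5 ng/μL FLT3, 2.7 ng/μL ALK/EGFR. Lys-modified peptides at 1–150 μM with 50 μM [γ-33P]ATP, 30 °C; spotted on P81 at 10/20/30 min. Michaelis–Menten fit, or kcat/Km from linear slope (≤75 μM); three runs (FLT3 two).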

[5] = biological target: BTK (GST fusion) (Homo sapiens, UniProt Q06187); test: Michaelis-Menten kinetic analysis, BTK
Outline: (§2)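 GST-fused kinases were expressed in HEK293T and purified on glutathione Sepharose, then used at 0.3 ng/μL. Peptides (Lys-substituted C-termini) were titrated from 1 to 150 μM with 50 μM [γ-33P]ATP (0.025 μCi/μL) in HEPES pH 7.5/NaCl/MgCl2/DTT/Tween 20 buffer at 30 °C. Aliquots at 10–30 min went onto P81 paper for phosphorimaging. kcat/Km came from a Michaelis–Menten fit or the linear slope (≤75 μM). Three experiments.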

[6] = biological target: Syk (GST fusion) (Homo sapiens, UniProt P43405); test: Michaelis-Menten kinetic analysis, Syk; settings: kcat/Km of peptide 2 over peptide 5, mean±sem, three experiments
Outline: as §2

[7] = biological target: EGFR (His6-EGFR^672–998) (Homo sapiens, UniProt P00533); test: Michaelis-Menten kinetic analysis, EGFR
Outline: as §1

[8] = biological target: Src (GST fusion) (Homo sapiens, UniProt P12931); test: Michaelis-Menten kinetic analysis, Src; settings: consensus peptides of ref [15]
Outline: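 GST-SRC from HEK293T, glutathione-Sepharose purified, 0.3 ng/μL final. Peptides with C-terminal Gly→Lys at 1–150 μM, in HEPES pH 7.5/NaCl/MgCl2/DTT/Tween 20 with 50 μM [γ-33P]ATP at 30 °C. Aliquots at 10, 20 and 30 min spotted on P81, H3PO4-washed, phosphorimaged. Initial rates fit to Michaelis–Menten, or kcat/Km from linear slope (≤75 μM); mean ± SEM of three experiments.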

[9] = kcat/Km of peptide 2 over peptide 5, mean±sem, three experiments

Chain of Abl (P00519 whole entry): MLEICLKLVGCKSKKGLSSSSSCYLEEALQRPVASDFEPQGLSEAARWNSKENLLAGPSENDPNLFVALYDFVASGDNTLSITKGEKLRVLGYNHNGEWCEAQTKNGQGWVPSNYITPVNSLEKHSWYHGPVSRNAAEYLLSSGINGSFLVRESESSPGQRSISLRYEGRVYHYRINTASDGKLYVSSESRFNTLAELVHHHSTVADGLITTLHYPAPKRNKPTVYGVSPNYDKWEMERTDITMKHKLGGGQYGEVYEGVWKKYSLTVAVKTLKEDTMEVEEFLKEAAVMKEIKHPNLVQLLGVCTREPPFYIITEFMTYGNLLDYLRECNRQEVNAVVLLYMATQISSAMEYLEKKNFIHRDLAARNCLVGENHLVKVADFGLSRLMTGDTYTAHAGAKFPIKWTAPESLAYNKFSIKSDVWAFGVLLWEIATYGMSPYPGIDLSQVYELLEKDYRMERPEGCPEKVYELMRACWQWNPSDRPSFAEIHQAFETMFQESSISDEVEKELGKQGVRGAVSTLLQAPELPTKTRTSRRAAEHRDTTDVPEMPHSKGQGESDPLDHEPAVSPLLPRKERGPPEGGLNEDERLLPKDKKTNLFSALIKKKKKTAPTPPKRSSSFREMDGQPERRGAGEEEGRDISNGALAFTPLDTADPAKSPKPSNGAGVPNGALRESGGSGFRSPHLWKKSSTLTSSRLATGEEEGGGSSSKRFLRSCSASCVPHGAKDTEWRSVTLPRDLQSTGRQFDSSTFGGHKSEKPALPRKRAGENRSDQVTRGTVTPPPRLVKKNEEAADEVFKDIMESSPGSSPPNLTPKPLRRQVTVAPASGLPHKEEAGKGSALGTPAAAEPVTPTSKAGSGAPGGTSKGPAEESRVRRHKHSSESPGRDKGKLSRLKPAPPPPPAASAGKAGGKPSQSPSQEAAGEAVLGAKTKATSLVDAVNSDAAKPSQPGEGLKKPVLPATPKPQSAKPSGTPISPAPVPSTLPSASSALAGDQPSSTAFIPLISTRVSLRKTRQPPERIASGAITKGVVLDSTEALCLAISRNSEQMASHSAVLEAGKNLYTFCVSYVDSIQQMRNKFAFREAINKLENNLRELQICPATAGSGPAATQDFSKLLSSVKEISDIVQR
Chain of BTK (GST fusion) (Q06187 whole entry, the tested form may be a part): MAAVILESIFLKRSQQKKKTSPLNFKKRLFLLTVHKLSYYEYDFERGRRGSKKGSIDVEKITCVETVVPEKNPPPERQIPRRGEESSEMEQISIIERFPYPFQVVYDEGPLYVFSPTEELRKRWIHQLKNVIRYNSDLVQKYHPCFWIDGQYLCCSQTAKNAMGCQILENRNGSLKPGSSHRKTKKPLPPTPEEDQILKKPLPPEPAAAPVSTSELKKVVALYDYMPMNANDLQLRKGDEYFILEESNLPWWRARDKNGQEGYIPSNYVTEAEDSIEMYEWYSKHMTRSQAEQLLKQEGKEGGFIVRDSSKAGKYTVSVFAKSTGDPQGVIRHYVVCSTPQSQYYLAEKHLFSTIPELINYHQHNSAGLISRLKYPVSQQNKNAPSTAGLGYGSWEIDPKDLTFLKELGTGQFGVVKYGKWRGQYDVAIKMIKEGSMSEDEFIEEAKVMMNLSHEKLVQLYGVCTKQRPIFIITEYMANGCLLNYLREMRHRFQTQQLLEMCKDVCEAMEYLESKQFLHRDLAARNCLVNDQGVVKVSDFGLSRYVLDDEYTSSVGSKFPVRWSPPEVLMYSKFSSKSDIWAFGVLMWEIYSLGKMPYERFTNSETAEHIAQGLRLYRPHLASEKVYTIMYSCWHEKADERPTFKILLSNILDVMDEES
Chain of ALK (His6-ALK^1090–1416) (Q9UM73 1090-1416): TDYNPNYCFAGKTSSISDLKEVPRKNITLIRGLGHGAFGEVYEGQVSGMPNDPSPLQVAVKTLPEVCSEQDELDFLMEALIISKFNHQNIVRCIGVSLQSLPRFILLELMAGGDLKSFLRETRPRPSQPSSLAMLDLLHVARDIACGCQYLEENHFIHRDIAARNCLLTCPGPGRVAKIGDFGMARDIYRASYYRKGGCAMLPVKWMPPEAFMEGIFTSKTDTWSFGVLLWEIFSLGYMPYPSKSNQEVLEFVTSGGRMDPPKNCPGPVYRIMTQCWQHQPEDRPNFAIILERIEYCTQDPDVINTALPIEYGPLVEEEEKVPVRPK

Sequence: EDPIYVTLE [Peptide 2]
catalytic parameters compared with consensus peptides [1]: rivaled those determined with consensus peptides | 2/5 kcat/Km ratio [1, 9]: 0.13 ± 0.01 | 2/5 kcat/Km ratio [2]: 1.43 ± 0.07 | 2/5 kcat/Km ratio [3]: 1.23 ± 0.02 | preference of RTKs ([4]; RTKs among the kinases examined, generally, peptide 2 vs peptide 5): generally preferred over peptide 5 for RTKs | substrate activity for all kinases tested [4]: successful substrates for all kinases tested | 2/5 kcat/Km ratio [5, 9]: 0.31 ± 0.01 | 2/5 kcat/Km ratio [6]: 1.8 ± 0.2 | 2/5 kcat/Km ratio [7, 9]: 5.8 ± 0.2 | kinase preference between peptides 2 and 5 ([7]; specificity constant): more substantial preference | catalytic parameters compared with consensus peptides [8]: rivaled those determined with consensus peptides

kinase preference between peptides 2 and 5 ([1]; specificity constant): more substantial preference | kinase preference between peptides 2 and 5 ([5]; specificity constant): more substantial preference
Sequence: DEAIYATVA [Peptide 5]
catalytic parameters compared with consensus peptides [1]: rivaled those determined with consensus peptides | preference of NRTKs ([4]; NRTKs among the kinases examined, peptide 5 vs peptide 2): the reverse preference was seen for NRTKs | substrate activity for all kinases tested [4]: successful substrates for all kinases tested | catalytic parameters compared with consensus peptides [8]: rivaled those determined with consensus peptides
